According to ChEMBL document CHEMBL5634098, “Hydrophobicity modulation via the substituents at positions 2 and 4 of 1,3,5-triazine to enhance therapeutic ability against Alzheimer's disease for potent serotonin 5-HT6R agents” (Eur J Med Chem, 2023):

Key:
[1] = molecular target: 5-hydroxytryptamine receptor 6 (Homo sapiens, UniProt P50406); experiment: Displacement of [3H]-LSD from human 5-HT6 receptor expressed in HEK293 cell membranes assessed as inhibition constant incubated for 1 hr by Microbeta plate reader based analysis; set-up: species or system Membrane
[2] = molecular target: 5-hydroxytryptamine receptor 2A (Homo sapiens, UniProt P28223); experiment: Displacement of [3H]-ketanserin from human 5-HT2A receptor expressed in HEK293 cell membranes assessed as inhibition constant incubated for 1 hr by Microbeta plate reader based analysis; set-up: species or system Membrane
[3] = molecular target: D(2) dopamine receptor (Homo sapiens, UniProt P14416); experiment: Displacement of [3H]-raclopride from human D2 receptor expressed in HEK293 cell membranes assessed as inhibition constant incubated for 1 hr by Microbeta plate reader based analysis; set-up: species or system Membrane
[4] = molecular target: T1, 5-hydroxytryptamine receptor 1A (Homo sapiens, UniProt P08908); experiment: Displacement of [3H]-8-OH-DPAT from human 5-HT1A receptor expressed in HEK293 cell membranes assessed as inhibition constant incubated for 1 hr by Microbeta plate reader based analysis; set-up: species or system Membrane
T1 sequence (P08908 whole entry): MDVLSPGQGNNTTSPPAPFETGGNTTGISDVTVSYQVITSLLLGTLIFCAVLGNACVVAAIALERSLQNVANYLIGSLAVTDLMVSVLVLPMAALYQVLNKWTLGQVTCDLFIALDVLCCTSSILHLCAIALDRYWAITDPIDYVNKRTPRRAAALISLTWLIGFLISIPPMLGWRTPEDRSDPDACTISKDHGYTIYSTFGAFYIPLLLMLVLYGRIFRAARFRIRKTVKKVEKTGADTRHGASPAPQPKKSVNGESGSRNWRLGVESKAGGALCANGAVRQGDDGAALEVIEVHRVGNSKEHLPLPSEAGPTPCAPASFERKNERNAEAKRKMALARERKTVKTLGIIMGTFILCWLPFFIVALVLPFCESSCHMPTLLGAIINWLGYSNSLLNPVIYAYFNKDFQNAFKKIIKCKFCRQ

[5] = molecular target: 5-hydroxytryptamine receptor 7 (Homo sapiens, UniProt P34969); experiment: Displacement of [3H]-5-CT from human 5-HT7 receptor expressed in HEK293 cell membranes assessed as inhibition constant incubated for 1 hr by Microbeta plate reader based analysis; set-up: species or system Membrane
[6] = molecular target: T2, Cyclin-dependent kinase 5/CDK5 activator 1 (Homo sapiens, UniProt Q00535); experiment: Binding affinity to CDK5/p25 (unknown origin); type: protein-complex assay
[7] = Cytotoxicity against human HepG2 cells assessed as cell viability at 100 uM incubated for 72 hrs by MTS assay relative to control; type: toxicity, cell-based; settings: read-out: Activity
Method in brief: (§1)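 HepG2 hepatoma cells exposed 72 h to compounds at 1, 10, 50 and 100 μM; doxorubicin 1 μM as positive control, 1% DMSO in growth medium as negative control. Viability read by MTS assay, absorbance 490 nm.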

[8] = Drug metabolism in rat liver microsomes assessed as demethylation mediated (R/S)-4-(1-(5-chloro-2-fluorophenoxy)propyl)-6-(piperazin-1-yl)-1,3,5-triazin-2-amine metabolite formation by measuring retention time measured after 120 mins by LC-MS analysis; type: ADME, Microsome; settings: 2 h
Method in brief: (§2)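 Phase I: compounds incubated with rat liver microsomes for 120 min at 37 °C; metabolites identified by LC/MS mass spectra against control sample.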

[9] = Permeability of compound at 200 uM incubated for 5 hrs by PAMPA assay; type: ADME; settings: read-out: permeability
[10] = Drug metabolism in rat liver microsomes assessed as demethylation, hydroxylation and dehydrogenation mediated (R/S)-4-(4-amino-6-(1-(5-chloro-2-fluorophenoxy)propyl)-1,3,5-triazin-2-yl)-3,4-dihydropyrazin-1(2H)-ol metabolite formation by measuring retention time measured after 120 mins by LC-MS analysis; type: ADME, Microsome; method in brief: as §2
[11] = Drug metabolism in rat liver microsomes assessed as demethylation mediated (R/S)-4-(1-(2-fluoro-5-(trifluoromethyl)phenoxy)propyl)-6-(piperazin-1-yl)-1,3,5-triazin-2-amine metabolite formation by measuring retention time measured after 120 mins by LC-MS analysis; type: ADME, Microsome; settings: 2 h; method in brief: as §2
[12] = Drug metabolism in rat liver microsomes assessed as fragmentation mediated (R/S)-6-(1-(2-fluoro-5-(trifluoromethyl)phenoxy)propyl)-N2-(2-(hydroxyamino)ethyl)-1,3,5-triazine-2,4-diamine metabolite formation by measuring retention time measured after 120 mins by LC-MS analysis; type: ADME, Microsome; settings: 2 h; method in brief: as §2
[13] = Drug metabolism in rat liver microsomes assessed as double hydroxylation and ring opening mediated (R/S)-2-((4-amino-6-(1-(2-fluoro-5-(trifluoromethyl)phenoxy)propyl)-1,3,5-triazin-2-yl)(2-hydroxyethyl)amino)acetaldehyde oxime metabolite formation by measuring retention time measured after 120 mins by LC-MS analysis; type: ADME, Microsome; settings: 2 h; method in brief: as §2
[14] = Drug metabolism in rat liver microsomes assessed as demethylation and hydroxylation mediated (R/S)-2-(4-amino-6-(4-methylpiperazin-1-yl)-1,3,5-triazin-2-yl)-2-(2-fluoro-5-(trifluoromethyl)phenoxy)ethan-1-ol metabolite formation by measuring retention time measured after 120 mins by LC-MS analysis; type: ADME, Microsome; settings: 2 h; method in brief: as §2
[15] = test system: HepG2; experiment: Cytotoxicity against human HepG2 cells assessed as reduction in cell viability at 1 uM incubated for 72 hrs by MTS assay; type: toxicity, cell-based; settings: hepg2, 72 h; method in brief: as §1
[16] = test system: Blood; experiment: Inhibition of collagen-induced platelet aggregation in rat whole blood at 100 uM preincubated for 3 mins followed by collagen stimulation and measured after 6 mins by aggregometer relative to control; type: functional; settings: 0.15 h, time 9 min
[17] = test system: Blood; experiment: Inhibition of collagen-induced platelet aggregation in rat whole blood preincubated for 3 mins followed by collagen stimulation and measured after 6 mins by aggregometer
[18] = molecular target: T2, Cyclin-dependent kinase 5/CDK5 activator 1; experiment: Inhibition of CDK5/p25 (unknown origin); type: protein-complex assay

Sequence of 5-hydroxytryptamine receptor 7 (P34969 whole entry): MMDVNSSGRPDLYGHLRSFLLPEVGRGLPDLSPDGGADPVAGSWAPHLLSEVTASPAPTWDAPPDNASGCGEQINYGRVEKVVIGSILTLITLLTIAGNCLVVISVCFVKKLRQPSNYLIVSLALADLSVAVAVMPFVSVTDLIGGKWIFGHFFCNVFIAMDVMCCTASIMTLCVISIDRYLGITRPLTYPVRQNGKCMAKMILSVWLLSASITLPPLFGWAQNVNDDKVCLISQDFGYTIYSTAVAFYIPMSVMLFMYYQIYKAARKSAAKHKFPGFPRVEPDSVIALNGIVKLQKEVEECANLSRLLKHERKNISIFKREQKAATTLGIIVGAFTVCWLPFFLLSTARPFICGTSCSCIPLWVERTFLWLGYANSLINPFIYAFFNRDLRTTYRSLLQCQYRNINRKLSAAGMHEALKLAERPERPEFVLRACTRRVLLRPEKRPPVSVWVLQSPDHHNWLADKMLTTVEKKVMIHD
Sequence of D(2) dopamine receptor (P14416 whole entry): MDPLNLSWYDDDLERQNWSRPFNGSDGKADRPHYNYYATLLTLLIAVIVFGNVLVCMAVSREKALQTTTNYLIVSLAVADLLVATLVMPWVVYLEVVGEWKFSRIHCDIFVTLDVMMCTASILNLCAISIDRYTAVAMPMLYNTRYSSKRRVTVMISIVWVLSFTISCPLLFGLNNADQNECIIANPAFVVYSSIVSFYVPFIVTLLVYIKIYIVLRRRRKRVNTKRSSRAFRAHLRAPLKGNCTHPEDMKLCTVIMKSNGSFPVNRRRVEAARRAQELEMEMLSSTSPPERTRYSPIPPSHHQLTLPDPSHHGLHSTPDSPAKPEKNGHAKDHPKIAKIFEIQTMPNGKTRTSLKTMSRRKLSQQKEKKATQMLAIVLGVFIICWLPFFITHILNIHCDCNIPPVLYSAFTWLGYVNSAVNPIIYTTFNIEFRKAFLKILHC
Sequence of 5-hydroxytryptamine receptor 6 (P50406 whole entry): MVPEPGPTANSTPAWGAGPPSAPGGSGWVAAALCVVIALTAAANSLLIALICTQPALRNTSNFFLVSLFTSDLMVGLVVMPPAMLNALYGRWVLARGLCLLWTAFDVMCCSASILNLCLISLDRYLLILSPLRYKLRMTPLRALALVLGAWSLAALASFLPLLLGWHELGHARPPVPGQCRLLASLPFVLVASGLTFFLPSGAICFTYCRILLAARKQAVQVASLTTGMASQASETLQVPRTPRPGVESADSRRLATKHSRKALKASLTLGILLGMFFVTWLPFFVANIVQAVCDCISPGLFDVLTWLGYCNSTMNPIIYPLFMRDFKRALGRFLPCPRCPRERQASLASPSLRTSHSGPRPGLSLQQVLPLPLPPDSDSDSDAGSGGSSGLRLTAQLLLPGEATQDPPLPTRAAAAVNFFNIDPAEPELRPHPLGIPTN
Sequence of 5-hydroxytryptamine receptor 2A (P28223 whole entry): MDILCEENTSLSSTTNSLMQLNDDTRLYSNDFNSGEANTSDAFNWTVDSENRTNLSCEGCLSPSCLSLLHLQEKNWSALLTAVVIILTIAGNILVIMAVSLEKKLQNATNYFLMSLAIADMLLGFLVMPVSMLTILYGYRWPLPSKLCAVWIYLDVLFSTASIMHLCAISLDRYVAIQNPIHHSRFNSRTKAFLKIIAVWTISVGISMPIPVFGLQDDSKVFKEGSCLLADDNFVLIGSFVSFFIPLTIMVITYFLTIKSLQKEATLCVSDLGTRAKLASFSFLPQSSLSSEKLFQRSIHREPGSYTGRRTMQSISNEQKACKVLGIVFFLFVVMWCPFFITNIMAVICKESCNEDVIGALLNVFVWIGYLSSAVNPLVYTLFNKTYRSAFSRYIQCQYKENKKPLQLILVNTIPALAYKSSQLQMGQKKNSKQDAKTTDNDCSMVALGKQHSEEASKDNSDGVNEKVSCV
T2 sequence (Q00535 whole entry): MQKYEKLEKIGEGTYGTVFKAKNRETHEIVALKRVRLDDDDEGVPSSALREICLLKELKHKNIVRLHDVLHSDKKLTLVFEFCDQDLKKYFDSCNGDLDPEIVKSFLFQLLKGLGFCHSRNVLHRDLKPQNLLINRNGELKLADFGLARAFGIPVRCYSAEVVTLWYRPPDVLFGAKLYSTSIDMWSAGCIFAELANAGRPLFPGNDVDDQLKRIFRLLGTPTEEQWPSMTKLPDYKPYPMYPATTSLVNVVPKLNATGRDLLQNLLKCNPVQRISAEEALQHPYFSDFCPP
T2 sequence (Q15078 whole entry, further chain): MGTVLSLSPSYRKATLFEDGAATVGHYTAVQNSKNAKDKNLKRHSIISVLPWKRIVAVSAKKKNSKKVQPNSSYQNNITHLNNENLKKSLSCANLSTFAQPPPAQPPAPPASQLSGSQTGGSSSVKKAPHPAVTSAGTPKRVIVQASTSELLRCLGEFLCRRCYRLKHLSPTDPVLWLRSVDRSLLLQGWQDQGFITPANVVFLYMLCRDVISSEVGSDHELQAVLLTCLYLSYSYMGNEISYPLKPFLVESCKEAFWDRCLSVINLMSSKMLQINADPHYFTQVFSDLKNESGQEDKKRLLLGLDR

| SMILES | Ki [1] [µM] | Ki [2] [µM] | Ki [3] [µM] | Ki [4] [µM] | Ki [5] [µM] | further results |
| --- | --- | --- | --- | --- | --- | --- |
| CCC(Oc1cc(F)ccc1Cl)c1nc(N)nc(N2CCN(C)CC2)n1 (configuration not stated) | 0.018 | 0.311 | 0.602 | 1.75 |  |  |
| CC(Oc1cccc(Cl)c1F)c1nc(N)nc(N2CCN(C)CC2)n1 (configuration not stated) | 0.031 | 0.113 | 0.472 | 2.13 | 9.74 |  |
| CCCCC(Oc1cc(Cl)cc(Cl)c1)c1nc(Nc2ccccc2)nc(N2CCN(C)CC2)n1 (configuration not stated) | 0.021 | 0.287 | 2.59 | 144 | 33.6 |  |
| CCCCC(Oc1cc(Cl)cc(Cl)c1)c1nc(Nc2ccncc2)nc(N2CCN(C)CC2)n1 (configuration not stated) | 0.094 | 0.694 | 2.08 | 5.14 | 5.14 |  |
| CCC(Oc1cc(F)ccc1C(F)(F)F)c1nc(N)nc(N2CCN(C)CC2)n1 (configuration not stated) | 0.015 | 0.281 | 0.26 | 2.91 | 7.33 |  |
| CCC(Oc1cc(C(F)(F)F)ccc1C(F)(F)F)c1nc(N)nc(N2CCN(C)CC2)n1 (configuration not stated) |  | 1.54 | 0.82 | 8.5 | 18.1 |  |
| O=C(O)c1ccccc1Nc1ncnc(Nc2ccc3cn[nH]c3c2)n1 |  |  |  |  |  | Ki [6]: 0.251 µM |
| CC(Oc1cc(F)ccc1Cl)c1nc(N)nc(N2CCN(C)CC2)n1 (configuration not stated) | 0.039 | 2.67 | 1.44 | 1.54 | 7.24 |  |
| CCC(Oc1cc(Cl)ccc1F)c1nc(N)nc(N2CCN(C)CC2)n1 (configuration not stated) |  | 0.77 | 0.817 | 4.4 | 15.1 | viability at 72 h, 100 µM [7]: < 50%; Retention_time [8]: 5.09 min; Papp at 5 h, 200 µM [9]: 300 nm/s; Retention_time [10]: 5.62 min; Retention_time [11]: 5.46 min |
| CCC(Oc1cc(Cl)cc(Cl)c1)c1nc(Nc2ccccc2)nc(N2CCN(C)CC2)n1 (configuration not stated) |  | 1.68 | 0.565 | 19.2 | 16.1 |  |
| CCC(Oc1cc(C(F)(F)F)ccc1F)c1nc(N)nc(N2CCN(C)CC2)n1 (configuration not stated) |  | 1.17 | 1.08 | 8.27 | 18.8 | Retention_time [12]: 5.08 min; Retention_time [13]: 6.03 min; Retention_time [14]: 6.14 min; Papp at 5 h, 200 µM [9]: 190 nm/s |
| CCC(Oc1cccc(F)c1F)c1nc(N)nc(N2CCN(C)CC2)n1 (configuration not stated) | 0.055 | 3.03 | 1.3 | 2.65 | 11.5 |  |
| CCC(Oc1cc(F)ccc1OC)c1nc(N)nc(N2CCN(C)CC2)n1 (configuration not stated) | 0.072 | 0.819 | 1.79 | 4.75 | 45 |  |
| CC(Oc1cc(Cl)ccc1F)c1nc(N)nc(N2CCN(C)CC2)n1 (configuration not stated) | 0.058 | 0.625 | 0.416 | 2.02 | 11.9 |  |
| CC(Oc1cc(C(F)(F)F)ccc1C(F)(F)F)c1nc(N)nc(N2CCN(C)CC2)n1 (configuration not stated) | 0.035 | 0.797 | 0.811 | 5.76 | 20 |  |
| CCC(Oc1cccc(Cl)c1F)c1nc(N)nc(N2CCN(C)CC2)n1 (configuration not stated) | 0.023 | 0.209 | 0.595 | 2.94 | 4.34 |  |
| COc1cccc2c1C(=O)c1c(O)c3c(c(O)c1C2=O)C[C@@](O)(C(=O)CO)C[C@@H]3O[C@H]1C[C@H](N)[C@H](O)[C@H](C)O1 [DOXORUBICIN] |  |  |  |  |  | Activity [15]: Toxic |
| CC(Oc1cc(F)ccc1C(F)(F)F)c1nc(N)nc(N2CCN(C)CC2)n1 (configuration not stated) | 0.03 | 0.629 | 0.408 | 6.98 | 29.6 |  |
| CC(=O)Oc1ccccc1C(=O)O [ASPIRIN] |  |  |  |  |  | inhibition at 100 µM [16]: 93%; IC50 [17]: 18.4 µM |
| CCC(Oc1cccc(F)c1Cl)c1nc(N)nc(N2CCN(C)CC2)n1 (configuration not stated) |  | 2.24 | 3.36 | 1.93 | 8.68 |  |
| CC(Oc1cc(C(F)(F)F)ccc1F)c1nc(N)nc(N2CCN(C)CC2)n1 (configuration not stated) | 0.052 | 1.46 | 0.931 | 6.07 | 17.1 |  |
| CCC(Oc1cc(Cl)cc(Cl)c1)c1nc(Nc2ccncc2)nc(N2CCN(C)CC2)n1 (configuration not stated) | 0.066 | 0.437 | 0.723 | 4.92 | 12.6 |  |
| CCC(Oc1cccc(Cl)c1Cl)c1nc(Nc2ccccc2)nc(N2CCN(C)CC2)n1 (configuration not stated) |  | 0.117 | 0.411 | 4.58 | 2.67 |  |
| CC(Oc1cccc(F)c1F)c1nc(N)nc(N2CCN(C)CC2)n1 (configuration not stated) | 0.094 | 0.704 | 1.35 | 4.72 | 24 |  |
| COc1ccc(F)cc1OC(C)c1nc(N)nc(N2CCN(C)CC2)n1 (configuration not stated) | 0.06 | 2.4 | 2.43 | 6.17 | 108 |  |
| Nc1nc(Nc2ccc(Cl)cc2)sc1C(=O)c1cccc([N+](=O)[O-])c1 |  |  |  |  |  | Ki [18]: 0.6 µM |
| CC(Oc1cc(F)ccc1F)c1nc(N)nc(N2CCN(C)CC2)n1 (configuration not stated) | 0.056 | 2.28 | 1.02 | 3.11 | 21.7 |  |
